The source made the active and inactive calls. No cut-off for these calls is given here.
Key:
[1] = molecular target: CDK18/Cyclin Y (Homo sapiens) (UniProt Q07002+Q8ND76); assay: Inhibition of CDK18/Cyclin Y (unknown origin) at 1 uM; format: protein-complex assay
Outline: (§1)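 Residual activity of each kinase with compound at 1 µM, measured in a contracted radioisotope-based kinase profiling assay and expressed as % kinase activity remaining.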

MV4-11 = assay: Growth inhibition of human MV4-11 cells after 72 hrs by resazurin staining based assay; format: functional
Outline: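 MV4-11 leukaemia cells grown in medium with 10% FBS at 37 °C, 5% CO2. Growth was read by a 72-h resazurin viability assay. GI50 was obtained by nonlinear regression and reported as mean ± standard deviation of at least two replicates.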

U-937 = assay: Growth inhibition human U-937 cells after 72 hrs by resazurin or MTT assay; format: functional
Outline: (§2)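 Tumour cell lines kept in RPMI-1640, DMEM or MEM with 10% FBS at 37 °C, 5% CO2, mycoplasma-free. Exposure lasted 72 h. Viability was read by MTT for adherent solid-tumour lines and by resazurin for suspension leukaemia lines. GI50 came from nonlinear regression, given as mean ± standard deviation of at least two replicates unless stated otherwise.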

COLO 205 = assay: Growth inhibition human COLO 205 cells after 72 hrs by resazurin or MTT assay; format: functional; outline: as §2
MOLM-13 = assay: Growth inhibition human MOLM-13 cells after 72 hrs by resazurin or MTT assay; format: functional; outline: as §2
[2] = molecular target: CDK17/Cyclin-Y (Homo sapiens) (UniProt Q00537+Q8ND76); assay: Inhibition of CDK17/Cyclin Y (unknown origin) at 1 uM; format: protein-complex assay; outline: as §1
[3] = molecular target: CDK2/Cyclin A2 (Homo sapiens) (UniProt P24941+P20248); assay: Inhibition of CDK2/cyclin-A (unknown origin) at 1 uM; format: protein-complex assay; outline: as §1
[4] = Inhibition of CYP4501A in human liver microsomes using ethoxyresorufin O-deethylation as substrate by LC-MS/MS analysis
[5] = molecular target: Glycogen synthase kinase-3 alpha (Homo sapiens, UniProt P49840); assay: Inhibition of human GSKalpha S449A mutant (2 to 3nd residues) using YRRAAVPPSPSLSRHSSPHQS(p) EDEEE as substrate incubated for 40 mins in presence of [gamma-33P]-ATP by scintillation counting method
Outline: (§3)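 Outsourced radioisotope (HotSpot) kinase assay run by a contract lab, with ATP at the kinase's Km(ATP). The IC50 was converted to an apparent Ki by the Cheng-Prusoff equation, Ki = IC50/(1+[ATP]/Km(ATP)), using the experimentally determined Km(ATP).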

CDK8/Cyclin C = CDK8/Cyclin C (Homo sapiens, UniProt P49336); assay: Inhibition of CDK8/cyclin C (unknown origin) using RBER-IRStide as substrate incubated for 60 mins in presence of [gamma33P]ATP by scintillation counting method; format: protein-complex assay
MDA-MB-231 = assay: Growth inhibition human MDA-MB-231 cells after 72 hrs by resazurin or MTT assay; format: functional; outline: as §2
[6] = tested on: Glycogen synthase kinase-3 beta (Homo sapiens), P49841 [UNDEFINED MUTATION]; assay: Inhibition of human GSKbeta H350L mutant (2 to 3nd residues) at 1 uM using YRRAAVPPSPSLSRHSSPHQS(p) EDEEE as substrate incubated for 40 mins in presence of [gamma-33P]-ATP by scintillation counting method relative to control
Outline: (§4)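 Single-point screen of residual kinase activity (%) at 1 µM compound. Run as a contract radiometric [γ-33P]-ATP kinase assay, either the KinaseProfiler service or the HotSpot assay. ATP was set at the experimentally determined Km(ATP) of each kinase.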

[7] = molecular target: Cyclin-dependent kinase 4/cyclin D1 (Homo sapiens) (UniProt P11802+P24385); assay: Inhibition of CDK4/cyclin-D1 (unknown origin) at 1 uM; format: protein-complex assay; outline: as §1
[8] = molecular target: Cyclin-dependent kinase 14/Cyclin-Y (Homo sapiens) (UniProt O94921+Q8ND76); assay: Inhibition of CDK14/Cyclin Y (unknown origin) at 1 uM; format: protein-complex assay; outline: as §1
[9] = Growth inhibition human WI38 cells after 72 hrs by resazurin or MTT assay; format: cell-based; details: WI-38 cells
HCT-116 = assay: Growth inhibition human HCT-116 cells after 72 hrs by resazurin or MTT assay; format: functional; outline: as §2
[10] = tested on: Glycogen synthase kinase-3 alpha (Homo sapiens), P49840 [UNDEFINED MUTATION]; assay: Inhibition of human GSKalpha S449A mutant (2 to 3nd residues) at 1 uM using YRRAAVPPSPSLSRHSSPHQS(p) EDEEE as substrate incubated for 40 mins in presence of [gamma-33P]-ATP by scintillation counting method relative to control; outline: as §4
[11] = molecular target: Cyclin-Y/Cyclin-dependent kinase 16 (Homo sapiens) (UniProt Q00536+Q8ND76); assay: Inhibition of CDK16/Cyclin Y (unknown origin) at 1 uM; format: protein-complex assay; outline: as §1
[12] = molecular target: T1, Cyclin-dependent kinase 5/CDK5 activator 1 (Homo sapiens) (UniProt Q00535+Q15078); assay: Inhibition of CDK5/p35 (unknown origin) at 1 uM; format: protein-complex assay; outline: as §1
[13] = molecular target: CDK3/Cyclin E (Homo sapiens) (UniProt P24864+Q00526); assay: Inhibition of CDK3/cyclin-E (unknown origin) at 1 uM; format: protein-complex assay; outline: as §1
PANC-1 = assay: Growth inhibition human PANC-1 cells after 72 hrs by resazurin or MTT assay; format: functional; outline: as §2
[14] = molecular target: T2, Protein kinase C theta type (Homo sapiens, UniProt Q04759); assay: Inhibition of human full length PKCtheta using histone H1 as substrate incubated for 40 mins in presence of [gamma-33P]-ATP by scintillation counting method
Outline: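 IC50 measured in a contracted radiometric kinase assay with ATP at the experimentally determined Km(ATP) of each kinase. Apparent Ki was derived by Cheng-Prusoff: Ki = IC50/(1+[ATP]/Km(ATP)).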
Target sequence in this assay (Q04759 whole entry): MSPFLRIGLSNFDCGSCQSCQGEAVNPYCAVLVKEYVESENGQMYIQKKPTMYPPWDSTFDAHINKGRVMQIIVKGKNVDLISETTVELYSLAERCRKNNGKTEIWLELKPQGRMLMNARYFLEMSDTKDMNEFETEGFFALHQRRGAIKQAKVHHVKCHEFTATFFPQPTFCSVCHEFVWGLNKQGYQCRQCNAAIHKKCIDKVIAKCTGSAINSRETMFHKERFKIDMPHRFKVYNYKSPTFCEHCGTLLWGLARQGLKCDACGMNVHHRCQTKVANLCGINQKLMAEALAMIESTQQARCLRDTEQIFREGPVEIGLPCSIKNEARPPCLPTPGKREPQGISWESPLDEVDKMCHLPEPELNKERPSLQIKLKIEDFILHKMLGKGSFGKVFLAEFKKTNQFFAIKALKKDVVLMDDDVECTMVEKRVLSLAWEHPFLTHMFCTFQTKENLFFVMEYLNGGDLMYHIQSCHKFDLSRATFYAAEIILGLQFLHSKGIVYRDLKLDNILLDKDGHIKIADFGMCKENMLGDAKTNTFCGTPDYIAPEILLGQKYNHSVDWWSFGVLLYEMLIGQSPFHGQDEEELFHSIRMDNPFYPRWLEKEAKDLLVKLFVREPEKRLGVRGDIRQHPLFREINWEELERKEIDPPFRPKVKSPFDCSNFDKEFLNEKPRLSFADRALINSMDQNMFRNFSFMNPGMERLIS

[15] = molecular target: T2, Protein kinase C theta type; assay: Inhibition of human full length PKCtheta at 1 uM using histone H1 as substrate incubated for 40 mins in presence of [gamma-33P]-ATP by scintillation counting method relative to control; outline: as §4
Target sequence in this assay (Q04759 whole entry, looked up): as the sequence (Q04759 whole entry) above

[16] = molecular target: CDK9/cyclin T1 (Homo sapiens) (UniProt O60563+P50750); assay: Inhibition of CDK9/Cyclin T1 (unknown origin) at 1 uM relative to control; format: protein-complex assay; outline: as §1
A2780 = assay: Growth inhibition human A2780 cells after 72 hrs by resazurin or MTT assay; format: functional; outline: as §2
[17] = molecular target: Glycogen synthase kinase-3 beta (Homo sapiens, UniProt P49841); assay: Inhibition of human GSKbeta H350L mutant (2 to 3nd residues) using YRRAAVPPSPSLSRHSSPHQS(p) EDEEE as substrate incubated for 40 mins in presence of [gamma-33P]-ATP by scintillation counting method; outline: as §3
[18] = molecular target: T1, Cyclin-dependent kinase 5/CDK5 activator 1 (Homo sapiens); assay: Inhibition of CDK5/p25 (unknown origin) at 1 uM; format: protein-complex assay; outline: as §1
[19] = molecular target: CDK7/Cyclin H/MNAT1 (Homo sapiens) (UniProt P51946+P50613+P51948); assay: Inhibition of CDK7/cyclin H/MNAT1 (unknown origin) at 1 uM; format: protein-complex assay; outline: as §1
T47D = assay: Growth inhibition human T47D cells after 72 hrs by resazurin or MTT assay; format: functional; outline: as §2
[20] = molecular target: Cyclin-dependent kinase 1/cyclin B1 (Homo sapiens) (UniProt P06493+P14635); assay: Inhibition of CDK1/cyclin-B (unknown origin) at 1 uM relative to control; format: protein-complex assay; outline: as §1
HT-29 = assay: Growth inhibition human HT-29 cells after 72 hrs by resazurin or MTT assay; format: functional; outline: as §2
MCF7 = assay: Growth inhibition human MCF7 cells after 72 hrs by resazurin or MTT assay; format: functional; outline: as §2
[21] = molecular target: CDK6/cyclin D3 (Homo sapiens) (UniProt P30281+Q00534); assay: Inhibition of CDK6/cyclin-D3 (unknown origin) at 1 uM; format: protein-complex assay; outline: as §1
MDA-MB-453 = assay: Growth inhibition human MDA-MB-453 cells after 72 hrs by resazurin or MTT assay; format: functional; outline: as §2

T1 sequence (Q00535 whole entry): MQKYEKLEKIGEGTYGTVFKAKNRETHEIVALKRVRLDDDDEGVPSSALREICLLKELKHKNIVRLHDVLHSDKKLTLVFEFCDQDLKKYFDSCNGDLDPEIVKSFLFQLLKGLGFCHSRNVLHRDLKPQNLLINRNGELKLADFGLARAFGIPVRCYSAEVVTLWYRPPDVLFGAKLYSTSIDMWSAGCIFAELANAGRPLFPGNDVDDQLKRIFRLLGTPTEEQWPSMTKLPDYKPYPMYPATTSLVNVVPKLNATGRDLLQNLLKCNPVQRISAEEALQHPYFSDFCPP
T1 sequence (Q15078 99-307 partner limits assumed): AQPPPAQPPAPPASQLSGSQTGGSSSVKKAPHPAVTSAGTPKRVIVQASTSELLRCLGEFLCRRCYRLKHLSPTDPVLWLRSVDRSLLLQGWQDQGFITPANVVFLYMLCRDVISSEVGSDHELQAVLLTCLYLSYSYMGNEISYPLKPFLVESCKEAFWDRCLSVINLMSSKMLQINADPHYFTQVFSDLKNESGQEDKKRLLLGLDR
Glycogen synthase kinase-3 beta (Homo sapiens), P49841 [UNDEFINED MUTATION], sequence (P49841 whole entry, looked up, stated change not applied): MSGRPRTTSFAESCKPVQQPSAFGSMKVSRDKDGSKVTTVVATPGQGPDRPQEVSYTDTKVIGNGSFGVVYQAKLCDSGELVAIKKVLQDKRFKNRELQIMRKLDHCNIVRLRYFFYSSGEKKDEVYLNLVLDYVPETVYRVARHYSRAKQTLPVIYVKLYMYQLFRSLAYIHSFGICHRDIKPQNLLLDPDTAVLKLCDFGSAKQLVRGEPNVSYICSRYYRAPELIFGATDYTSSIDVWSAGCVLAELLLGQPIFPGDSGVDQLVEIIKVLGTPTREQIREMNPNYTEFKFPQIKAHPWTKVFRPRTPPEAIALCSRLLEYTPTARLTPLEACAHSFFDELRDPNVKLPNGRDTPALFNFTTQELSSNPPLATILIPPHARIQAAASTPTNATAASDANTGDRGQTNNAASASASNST
Glycogen synthase kinase-3 beta, sequence (P49841 whole entry): as the sequence (P49841 whole entry, looked up, stated change not applied) above
Cyclin-dependent kinase 1/cyclin B1 (Homo sapiens), sequence (P06493 whole entry, looked up): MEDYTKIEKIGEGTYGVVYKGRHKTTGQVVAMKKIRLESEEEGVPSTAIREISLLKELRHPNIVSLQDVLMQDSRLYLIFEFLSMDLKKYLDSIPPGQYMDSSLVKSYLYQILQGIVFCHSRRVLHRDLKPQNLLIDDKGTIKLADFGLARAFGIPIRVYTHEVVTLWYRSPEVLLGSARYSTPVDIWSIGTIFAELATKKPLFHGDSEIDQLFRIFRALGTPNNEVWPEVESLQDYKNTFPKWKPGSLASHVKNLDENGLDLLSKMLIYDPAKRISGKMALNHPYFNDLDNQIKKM
Cyclin-dependent kinase 1/cyclin B1 (Homo sapiens), sequence (P14635 whole entry, looked up): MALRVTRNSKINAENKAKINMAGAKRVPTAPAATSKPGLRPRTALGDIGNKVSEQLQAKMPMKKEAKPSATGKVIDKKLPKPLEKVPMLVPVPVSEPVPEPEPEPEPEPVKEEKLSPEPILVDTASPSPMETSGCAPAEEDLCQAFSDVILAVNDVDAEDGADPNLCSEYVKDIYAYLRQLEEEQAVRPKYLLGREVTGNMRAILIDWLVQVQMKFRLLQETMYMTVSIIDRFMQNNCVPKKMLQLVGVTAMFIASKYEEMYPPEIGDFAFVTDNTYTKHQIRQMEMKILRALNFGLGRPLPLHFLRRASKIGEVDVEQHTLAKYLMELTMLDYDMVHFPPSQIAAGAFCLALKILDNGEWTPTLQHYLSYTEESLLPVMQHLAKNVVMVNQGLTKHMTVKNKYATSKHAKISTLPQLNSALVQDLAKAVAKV
CDK3/Cyclin E (Homo sapiens), sequence (P24864 whole entry, looked up): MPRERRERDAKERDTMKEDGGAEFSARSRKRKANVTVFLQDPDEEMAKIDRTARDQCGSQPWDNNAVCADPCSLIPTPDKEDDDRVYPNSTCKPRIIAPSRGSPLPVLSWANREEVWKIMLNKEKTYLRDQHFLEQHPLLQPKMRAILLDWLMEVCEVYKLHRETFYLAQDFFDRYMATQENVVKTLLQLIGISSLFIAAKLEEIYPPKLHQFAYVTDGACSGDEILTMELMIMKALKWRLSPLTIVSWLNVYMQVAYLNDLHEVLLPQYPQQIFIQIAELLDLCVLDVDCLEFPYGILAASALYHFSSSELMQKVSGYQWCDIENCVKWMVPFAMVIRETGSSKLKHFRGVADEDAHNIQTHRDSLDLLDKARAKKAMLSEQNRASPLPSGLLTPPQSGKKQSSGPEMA
CDK3/Cyclin E (Homo sapiens), sequence (Q00526 whole entry, looked up): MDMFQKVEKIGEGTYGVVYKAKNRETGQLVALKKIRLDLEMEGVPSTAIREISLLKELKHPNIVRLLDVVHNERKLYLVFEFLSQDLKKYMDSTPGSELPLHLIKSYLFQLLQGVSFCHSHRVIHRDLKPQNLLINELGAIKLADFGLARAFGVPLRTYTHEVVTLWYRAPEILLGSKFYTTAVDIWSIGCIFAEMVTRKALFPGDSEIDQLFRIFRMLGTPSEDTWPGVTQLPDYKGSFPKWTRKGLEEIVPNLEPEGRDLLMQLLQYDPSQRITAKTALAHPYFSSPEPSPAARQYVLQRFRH
CDK8/Cyclin C, sequence (P49336 whole entry): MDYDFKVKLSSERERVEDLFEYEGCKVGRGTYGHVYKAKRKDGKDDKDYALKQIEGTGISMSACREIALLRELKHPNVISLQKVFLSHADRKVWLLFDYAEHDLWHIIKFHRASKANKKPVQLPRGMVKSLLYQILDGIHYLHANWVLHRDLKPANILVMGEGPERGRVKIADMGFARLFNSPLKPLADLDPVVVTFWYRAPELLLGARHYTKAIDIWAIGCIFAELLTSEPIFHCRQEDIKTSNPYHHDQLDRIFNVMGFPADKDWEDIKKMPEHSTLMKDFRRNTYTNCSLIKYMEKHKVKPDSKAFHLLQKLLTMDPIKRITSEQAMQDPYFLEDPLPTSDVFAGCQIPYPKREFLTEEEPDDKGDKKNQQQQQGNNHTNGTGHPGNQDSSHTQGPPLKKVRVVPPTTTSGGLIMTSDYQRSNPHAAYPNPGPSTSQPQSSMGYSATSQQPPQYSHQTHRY
CDK8/Cyclin C, sequence (P24863 whole entry, further chain): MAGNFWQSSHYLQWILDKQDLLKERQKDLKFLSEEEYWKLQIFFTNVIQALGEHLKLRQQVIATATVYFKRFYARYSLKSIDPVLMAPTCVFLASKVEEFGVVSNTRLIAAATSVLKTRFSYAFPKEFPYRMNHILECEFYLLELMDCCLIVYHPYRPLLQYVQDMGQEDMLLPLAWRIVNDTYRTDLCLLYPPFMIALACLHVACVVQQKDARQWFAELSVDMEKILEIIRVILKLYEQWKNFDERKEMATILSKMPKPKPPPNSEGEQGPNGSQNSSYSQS
CDK17/Cyclin-Y (Homo sapiens), sequence (Q00537 whole entry): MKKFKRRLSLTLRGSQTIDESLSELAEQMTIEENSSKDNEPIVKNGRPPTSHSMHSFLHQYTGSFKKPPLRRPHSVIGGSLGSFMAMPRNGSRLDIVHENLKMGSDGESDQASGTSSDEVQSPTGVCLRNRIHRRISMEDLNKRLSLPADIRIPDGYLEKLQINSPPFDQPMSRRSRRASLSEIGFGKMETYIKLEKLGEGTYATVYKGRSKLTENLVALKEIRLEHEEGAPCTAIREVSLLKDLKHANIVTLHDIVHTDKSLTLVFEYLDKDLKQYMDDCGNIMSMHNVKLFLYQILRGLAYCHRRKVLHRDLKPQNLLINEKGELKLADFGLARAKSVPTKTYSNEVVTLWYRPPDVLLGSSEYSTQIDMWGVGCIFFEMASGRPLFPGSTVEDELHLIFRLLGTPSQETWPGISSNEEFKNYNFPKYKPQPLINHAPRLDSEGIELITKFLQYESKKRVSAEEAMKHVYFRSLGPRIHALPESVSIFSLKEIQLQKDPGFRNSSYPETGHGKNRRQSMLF
CDK17/Cyclin-Y (Homo sapiens), sequence (Q8ND76 2-341 partner limits assumed): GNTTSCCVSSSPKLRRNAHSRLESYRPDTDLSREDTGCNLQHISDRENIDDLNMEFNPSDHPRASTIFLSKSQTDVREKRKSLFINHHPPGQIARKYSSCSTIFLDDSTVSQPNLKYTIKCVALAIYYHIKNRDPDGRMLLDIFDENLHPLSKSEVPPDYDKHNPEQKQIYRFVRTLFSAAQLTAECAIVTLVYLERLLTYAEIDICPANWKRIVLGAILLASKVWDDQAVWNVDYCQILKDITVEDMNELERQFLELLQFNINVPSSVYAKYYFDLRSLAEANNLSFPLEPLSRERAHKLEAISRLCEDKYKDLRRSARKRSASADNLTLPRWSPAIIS

Structure (SMILES): O=C1NCCC12CCN(c1c(Cl)cncc1-c1cc3ccccc3s1)CC2
- inhibition [1]: inactive
- GI50 (MV4-11): 0.58 µM
- GI50 (U-937): 2.69 µM
- GI50 (COLO 205): > 50 µM
- GI50 (MOLM-13): 5.81 µM
- inhibition [2]: inactive
- inhibition [3]: inactive
- IC50 [4]: 16.6 µM
- Ki [5]: 0.043 µM
- Ki (CDK8/Cyclin C): 0.014 µM
- GI50 (MDA-MB-231): 34.2 µM
- inhibition [6]: > 50%
- inhibition [7]: inactive
- inhibition [8]: inactive
- GI50 at 72 h [9]: 35 µM
- GI50 (HCT-116): 42.7 µM
- inhibition [10]: > 50%
- inhibition [11]: inactive
- inhibition [12]: inactive
- inhibition [13]: inactive
- GI50 (PANC-1): > 50 µM
- Ki [14]: 0.134 µM
- inhibition [15]: > 50%
- inhibition [16]: inactive
- GI50 (A2780): 17.6 µM
- Ki [17]: 0.018 µM
- inhibition [18]: inactive
- inhibition [19]: inactive
- GI50 (T47D): 17.9 µM
- inhibition [20]: inactive
- GI50 (HT-29): 29.3 µM
- GI50 (MCF7): > 50 µM
- inhibition [21]: inactive
- GI50 (MDA-MB-453): 17.4 µM
